From ChEMBL document CHEMBL5058577, “EUbOPEN Chemogenomics Library 2 (Multiplex)” (2022)

Test system: HEK-293T
Test: Multiplex assay against HEK293T
Format: toxicity, cell-based
Conditions: human
Summary of the method: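 Compound was added to live cells that had been stained at seeding with Hoechst33342, BioTracker Green Microtubule Cytoskeleton Dye, MitoTracker Red and Annexin V Alexa Fluor 680, and imaging followed on a CQ1 microscope at 37°C and 5% CO2. CellPathfinder machine-learning gating divided cells into Hoechst high-intensity objects or normal cells, normal cells into healthy, pyknosed or fragmented nuclei, and pyknosed cells into mitotic or apoptotic. Tubulin, mitochondrial-mass and membrane-permeability phenotypes are per cents of healthy-nucleus cells.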

[1] = 12 h, 1 µM, compound concentration 1 uM, replicate 1
[2] = 12 h, 1 µM, compound concentration 1 uM, replicate 2
[3] = 12 h, 10 µM, compound concentration 10 uM, replicate 1
[4] = 12 h, 10 µM, compound concentration 10 uM, replicate 2
[5] = 24 h, 1 µM, compound concentration 1 uM, replicate 1
[6] = 24 h, 1 µM, compound concentration 1 uM, replicate 2
[7] = 24 h, 10 µM, compound concentration 10 uM, replicate 1
[8] = 24 h, 10 µM, compound concentration 10 uM, replicate 2
[9] = 48 h, 1 µM, compound concentration 1 uM, replicate 1
[10] = 48 h, 1 µM, compound concentration 1 uM, replicate 2
[11] = 48 h, 10 µM, compound concentration 10 uM, replicate 1
[12] = 48 h, 10 µM, compound concentration 10 uM, replicate 2

For CC(/C=C1\SC(=S)N(CCCC(=O)Nc2ccc(C(=O)O)c(O)c2)C1=O)=C\c1ccccc1, the “Population Apoptotic (%)” value [1] was 34%, the “Population Fragmented Nuclei (%)” value [1] was 6% and the “Population Healthy Nuclei (%)” value [1] was 81%. The “Population Hoechst High Intensity Objects (%)” value [1] was 6%, the “Population Membrane Permeable-Phenotype (%)” value [1] was 0% and the “Population Mitochondria Different-Phenotype (%)” value [1] was 41%. The “Population Mitotic Cells (%)” value [1] was 65%, the “Population Normal (%)” value [1] was 93% and the “Population Pyknosed Nuclei (%)” value [1] was 11%. The “Population Tubulin-Different-Phenotype (%)” value [1] was 31%, the “Total Cell Count” value [1] was 422 and the “Population Apoptotic (%)” value [2] was 50%. For the same molecule, the “Population Healthy Nuclei (%)” value [2] was 84%, the “Population Mitochondria Different-Phenotype (%)” value [2] was 62% and the “Population Mitotic Cells (%)” value [2] was 50%. For the same molecule, the “Population Pyknosed Nuclei (%)” value [2] was 8%, the “Population Tubulin-Different-Phenotype (%)” value [2] was 20% and the “Total Cell Count” value [2] was 389. For the same molecule, the “Population Apoptotic (%)” value [3] was 43%, the “Population Fragmented Nuclei (%)” value [3] was 5% and the “Population Healthy Nuclei (%)” value [3] was 76%. For the same molecule, the “Population Hoechst High Intensity Objects (%)” value [3] was 7%, the “Population Membrane Permeable-Phenotype (%)” value [3] was 0% and the “Population Mitochondria Different-Phenotype (%)” value [3] was 45%. The “Population Mitotic Cells (%)” value [3] was 56%, the “Population Normal (%)” value [3] was 92% and the “Population Pyknosed Nuclei (%)” value [3] was 18%. For the same molecule, the “Population Tubulin-Different-Phenotype (%)” value [3] was 35%, the “Total Cell Count” value [3] was 313 and the “Population Apoptotic (%)” value [4] was 51%. For the same molecule, the “Population Healthy Nuclei (%)” value [4] was 79%, the “Population Mitochondria Different-Phenotype (%)” value [4] was 49% and the “Population Mitotic Cells (%)” value [4] was 48%. For the same molecule, the “Population Pyknosed Nuclei (%)” value [4] was 15%, the “Population Tubulin-Different-Phenotype (%)” value [4] was 26% and the “Total Cell Count” value [4] was 327. For the same molecule, the “Population Apoptotic (%)” value [5] was 27%, the “Population Fragmented Nuclei (%)” value [5] was 9% and the “Population Healthy Nuclei (%)” value [5] was 79%. For the same molecule, the “Population Hoechst High Intensity Objects (%)” value [5] was 4%, the “Population Membrane Permeable-Phenotype (%)” value [5] was 0% and the “Population Mitochondria Different-Phenotype (%)” value [5] was 28%. The “Population Mitotic Cells (%)” value [5] was 72%, the “Population Normal (%)” value [5] was 95% and the “Population Pyknosed Nuclei (%)” value [5] was 10%. For the same molecule, the “Population Tubulin-Different-Phenotype (%)” value [5] was 26%, the “Total Cell Count” value [5] was 604 and the “Population Apoptotic (%)” value [6] was 31%. The “Population Fragmented Nuclei (%)” value [6] was 7%, the “Population Healthy Nuclei (%)” value [6] was 83% and the “Population Hoechst High Intensity Objects (%)” value [6] was 7%. The “Population Mitochondria Different-Phenotype (%)” value [6] was 52%, the “Population Mitotic Cells (%)” value [6] was 68% and the “Population Normal (%)” value [6] was 92%. The “Population Pyknosed Nuclei (%)” value [6] was 8%, the “Population Tubulin-Different-Phenotype (%)” value [6] was 21% and the “Total Cell Count” value [6] was 491. For the same molecule, the “Population Apoptotic (%)” value [7] was 33%, the “Population Fragmented Nuclei (%)” value [7] was 8% and the “Population Healthy Nuclei (%)” value [7] was 75%. The “Population Hoechst High Intensity Objects (%)” value [7] was 5%, the “Population Membrane Permeable-Phenotype (%)” value [7] was 0% and the “Population Mitochondria Different-Phenotype (%)” value [7] was 34%. The “Population Mitotic Cells (%)” value [7] was 66%, the “Population Normal (%)” value [7] was 94% and the “Population Pyknosed Nuclei (%)” value [7] was 16%. The “Population Tubulin-Different-Phenotype (%)” value [7] was 31%, the “Total Cell Count” value [7] was 369 and the “Population Apoptotic (%)” value [8] was 39%. The “Population Healthy Nuclei (%)” value [8] was 79%, the “Population Hoechst High Intensity Objects (%)” value [8] was 6% and the “Population Mitochondria Different-Phenotype (%)” value [8] was 40%. For the same molecule, the “Population Mitotic Cells (%)” value [8] was 60%, the “Population Normal (%)” value [8] was 93% and the “Population Pyknosed Nuclei (%)” value [8] was 12%. For the same molecule, the “Population Tubulin-Different-Phenotype (%)” value [8] was 20%, the “Total Cell Count” value [8] was 422 and the “Population Apoptotic (%)” value [9] was 23%. For the same molecule, the “Population Fragmented Nuclei (%)” value [9] was 13%, the “Population Healthy Nuclei (%)” value [9] was 79% and the “Population Hoechst High Intensity Objects (%)” value [9] was 2%. The “Population Membrane Permeable-Phenotype (%)” value [9] was 1%, the “Population Mitochondria Different-Phenotype (%)” value [9] was 16% and the “Population Mitotic Cells (%)” value [9] was 76%. For the same molecule, the “Population Normal (%)” value [9] was 97%, the “Population Pyknosed Nuclei (%)” value [9] was 7% and the “Population Tubulin-Different-Phenotype (%)” value [9] was 14%. For the same molecule, the “Total Cell Count” value [9] was 998, the “Population Apoptotic (%)” value [10] was 19% and the “Population Fragmented Nuclei (%)” value [10] was 14%. For the same molecule, the “Population Hoechst High Intensity Objects (%)” value [10] was 5%, the “Population Membrane Permeable-Phenotype (%)” value [10] was 0% and the “Population Mitochondria Different-Phenotype (%)” value [10] was 26%. The “Population Mitotic Cells (%)” value [10] was 80%, the “Population Normal (%)” value [10] was 94% and the “Population Pyknosed Nuclei (%)” value [10] was 6%. For the same molecule, the “Population Tubulin-Different-Phenotype (%)” value [10] was 13%, the “Total Cell Count” value [10] was 673 and the “Population Apoptotic (%)” value [11] was 24%. For the same molecule, the “Population Fragmented Nuclei (%)” value [11] was 9%, the “Population Healthy Nuclei (%)” value [11] was 79% and the “Population Hoechst High Intensity Objects (%)” value [11] was 3%. For the same molecule, the “Population Membrane Permeable-Phenotype (%)” value [11] was 2%, the “Population Mitochondria Different-Phenotype (%)” value [11] was 25% and the “Population Mitotic Cells (%)” value [11] was 75%. The “Population Normal (%)” value [11] was 96%, the “Population Pyknosed Nuclei (%)” value [11] was 10% and the “Population Tubulin-Different-Phenotype (%)” value [11] was 22%. The “Total Cell Count” value [11] was 479, the “Population Apoptotic (%)” value [12] was 39% and the “Population Fragmented Nuclei (%)” value [12] was 11%. For the same molecule, the “Population Healthy Nuclei (%)” value [12] was 82%, the “Population Hoechst High Intensity Objects (%)” value [12] was 5% and the “Population Mitochondria Different-Phenotype (%)” value [12] was 23%. The “Population Mitotic Cells (%)” value [12] was 60%, the “Population Normal (%)” value [12] was 94% and the “Population Pyknosed Nuclei (%)” value [12] was 6%. For the same molecule, the “Population Tubulin-Different-Phenotype (%)” value [12] was 24% and the “Total Cell Count” value [12] was 555.
